ChEMBL document CHEMBL1125602, “Inhibitors of the protease from human immunodeficiency virus: design and modeling of a compound containing a dihydroxyethylene isostere insert with high binding affinity and effective antiviral activity” (J Med Chem, 1991)

Experiments:
[1] = target: Human immunodeficiency virus type 1 protease (Human immunodeficiency virus 1, UniProt Q72874); assay: Inhibitory activity against HIV-1 protease
Summary of the method: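 Recombinant HIV-1 protease refolded from E. coli inclusion bodies; substrate GSP (H-Val-Ser-Gln-Asn-Tyr-Pro-Ile-Val-OH) at 2.5 mM. Run at 30 °C in 100 mM sodium acetate pH 5.5 with 10% glycerol, 5% ethylene glycol, 0.1% Nonidet P-40. Inhibitor added before enzyme, five to seven concentrations. Stopped at 30 min with TFA, products by HPLC; Ki from Dixon plots.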

[2] = The compound was tested for its antiviral activity against vaccinia virus in CV-1 monkey cells at 10 uM; assay type: functional; conditions: Cercopithecidae

SMILES | Ki [1] | inhibition at 10 µM [2]
CC[C@H](C)[C@H](NC(=O)[C@H](CC1CCCCC1)[C@@H](O)[C@H](O)[C@H](CC1CCCCC1)NC(=O)[C@H](Cc1c[nH]cn1)NC(=O)COc1cccc2ccccc12)C(=O)NCc1ccccn1 | 26 nM | –
CC[C@H](C)[C@H](NC(=O)[C@H](C(C)C)[C@@H](O)[C@H](O)[C@H](CC(C)C)NC(=O)[C@H](Cc1c[nH]cn1)NC(=O)[C@@H](Cc1ccccc1)NC(=O)OC(C)(C)C)C(=O)NCc1ccccn1 | 28 nM | –
CC[C@H](C)[C@H](NC(=O)[C@H](C(C)C)[C@@H](O)[C@H](O)[C@H](CC(C)C)NC(=O)[C@H](Cc1c[nH]cn1)NC(=O)COc1cccc2ccccc12)C(=O)NCc1ccccn1 | 5 nM | –
CC[C@H](C)[C@H](NC(=O)[C@H](C(C)C)[C@@H](O)[C@H](O)[C@H](CC(C)C)NC(=O)[C@H](Cc1c[nH]cn1)NC(=O)COc1ccccc1)C(=O)NCc1ccccn1 | 5 nM | –
CC[C@H](C)[C@H](NC(=O)[C@H](C(C)C)[C@@H](O)[C@H](O)[C@H](CC1CCCCC1)NC(=O)[C@H](Cc1c[nH]cn1)NC(=O)COc1ccccc1)C(=O)NCc1ccccn1 | 2 nM | 100%
CC[C@H](C)[C@H](NC(=O)[C@H](C(C)C)[C@@H](O)[C@H](O)[C@H](CC1CCCCC1)NC(=O)[C@H](Cc1c[nH]cn1)NC(=O)CO)C(=O)NCc1ccccn1 | 4 nM | 0%
CC[C@H](C)[C@H](NC(=O)[C@H](CC(C)C)[C@@H](O)[C@H](O)[C@H](CC1CCCCC1)NC(=O)[C@H](Cc1c[nH]cn1)NC(=O)COc1cccc2ccccc12)C(=O)NCc1ccccn1 | 5 nM | –
CC[C@H](C)[C@H](NC(=O)[C@H](C(C)C)[C@@H](O)[C@H](O)[C@H](CC1CCCCC1)NC(=O)[C@H](Cc1c[nH]cn1)NC(=O)CN)C(=O)NCc1ccccn1 | 11 nM | 0%
CC[C@H](C)[C@H](NC(=O)[C@H](C(C)C)[C@H](O)[C@H](O)[C@H](CC(C)C)NC(=O)[C@H](Cc1c[nH]cn1)NC(=O)[C@@H](Cc1ccccc1)NC(=O)OC(C)(C)C)C(=O)NCc1ccccn1 | 500 nM | –
CC[C@H](C)[C@H](NC(=O)[C@H](C(C)C)[C@@H](O)[C@H](O)[C@H](CC1CCCCC1)NC(=O)CC1CCCCC1)C(=O)NCc1ccccn1 | 22 nM | 80%
CC[C@H](C)[C@H](NC(=O)[C@H](C(C)C)[C@@H](O)[C@H](O)[C@H](CC1CCCCC1)NC(=O)[C@H](Cc1c[nH]cn1)NC(=O)COc1cccc2ccccc12)C(=O)NCc1ccccn1 | < 1 nM | –
CC[C@H](C)[C@H](NC(=O)[C@@H](CC(C)C)[C@@H](O)[C@H](O)[C@H](CC(C)C)NC(=O)[C@H](Cc1c[nH]cn1)NC(=O)COc1cccc2ccccc12)C(=O)NCc1ccccn1 | 220 nM | –
CC[C@H](C)[C@H](NC(=O)[C@@H](Cc1ccccc1)[C@@H](O)[C@H](O)[C@H](Cc1ccccc1)NC(=O)[C@H](Cc1c[nH]cn1)NC(=O)COc1cccc2ccccc12)C(=O)NCc1ccccn1 | 12 nM | –
CC[C@H](C)[C@H](NC(=O)[C@H](CC(C)C)[C@@H](O)[C@H](O)[C@H](CC(C)C)NC(=O)[C@H](Cc1c[nH]cn1)NC(=O)COc1cccc2ccccc12)C(=O)NCc1ccccn1 | 7 nM | –
